APOBEC3G inh: inhibitors of human APOBEC3G DNA deaminase. 330,000 tested, 0.28% active. Q9HC16. AID 493012. recombinant A3G, ssDNA deamination FAM/TAMRA fluorescence. inhibition, % at 20 µM;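 active = inhibition of at least 40% at 20 µM, with no more than 30% in the related APOBEC3A deaminase screen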;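 note: plate controls were DMSO wells with A3G for no effect and wells lacking A3G enzyme for full effect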
Target sequence (Q9HC16 whole entry, looked up): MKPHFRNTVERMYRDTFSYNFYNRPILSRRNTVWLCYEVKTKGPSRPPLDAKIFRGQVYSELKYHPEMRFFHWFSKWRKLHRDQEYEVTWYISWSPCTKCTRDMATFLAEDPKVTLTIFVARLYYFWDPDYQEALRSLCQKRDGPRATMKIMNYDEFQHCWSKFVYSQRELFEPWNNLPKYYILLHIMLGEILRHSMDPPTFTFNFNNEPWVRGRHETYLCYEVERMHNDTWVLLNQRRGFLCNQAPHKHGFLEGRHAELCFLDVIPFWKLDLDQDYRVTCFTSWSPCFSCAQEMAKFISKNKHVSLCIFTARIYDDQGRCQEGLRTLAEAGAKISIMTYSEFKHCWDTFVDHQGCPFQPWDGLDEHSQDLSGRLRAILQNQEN
A3A deaminase: inhibitors of human APOBEC3A DNA deaminase; P31941; recombinant A3A, FAM/TAMRA ssDNA deamination fluorescence; inhibition, % at 20 µM; 330,000 tested, 0.41% active; AID 493011;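 active = at least 40% inhibition at 20 µM here, with at most 30% in a related deaminase screen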;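 note: plate controls were A3A with DMSO for no effect and wells lacking A3A enzyme for full effect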
Target sequence (P31941 whole entry, looked up): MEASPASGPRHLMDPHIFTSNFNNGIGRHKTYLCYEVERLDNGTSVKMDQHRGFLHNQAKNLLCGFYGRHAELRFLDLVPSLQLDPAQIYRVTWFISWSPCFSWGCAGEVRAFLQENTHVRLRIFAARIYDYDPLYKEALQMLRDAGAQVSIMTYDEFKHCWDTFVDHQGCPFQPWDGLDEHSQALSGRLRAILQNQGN
CAL PDZ FP-1: CAL PDZ (human) peptide binding inhibition. Q9HD26. purified CAL PDZ, TMR-peptide fluorescence polarization, 1 h. inhibition, % at 24.9 µM. 300,000 tested, 0.92% active;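 active = mean inhibition of at least 30% with at least half of replicates also reaching 30%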;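 note: 0% = DMSO neutral control and 100% = excess unlabeled competitor peptide PRC23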
Keap1-Nrf2 PPI: inhibitors of human Keap1-Nrf2 protein-protein interaction; Keap1 Kelch-Nrf2 peptide fluorescence polarization, 1536-well; inhibition, % at 9.4 µM; 340,000 tested, 0.15% active; AID 504523; in the data active = inhibition above about 12%;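 note: human Keap1 Kelch domain with fluorescein labeled Nrf2 9mer peptide probe; 0% = neutral control wells and 100% = peptide positive control; higher means more block of Keap1 binding to Nrf2 peptide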
CAL PDZ FP-2: human CAL PDZ-peptide interaction inhibition; purified CAL PDZ, TMR-peptide fluorescence polarization, 1 h; 330,000 tested, 0.02% active; Q9HD26; inhibition, % at 20 µM;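 active = highest replicate inhibition of at least 40%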;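 note: plate controls were DMSO neutral control wells for no effect and unlabeled competitor peptide control wells for full effect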
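Test system: tagged CAL PDZ domain / Buffer or medium: sodium phosphate/NaCl buffer pH 7.4 with TCEP, IgG, Thesit / Reagent: TMR-labelled reporter peptide T*-PRC34 bound in PDZ groove / Compound dosing: single point, 20 µM / Schedule: 1 h incubation at room temperature before polarization reading / Technique: fluorescence polarization (mP) / Benchmarks: unlabelled peptide, DMSO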
C-LANA FP: KSHV C-LANA DNA binding inhibition; AID 504423; 340,000 tested, 0.078% active; inhibition, % at 9 µM; MBP-C-LANA/FAM-LBS DNA binding, fluorescence polarization;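 active = highest replicate inhibition at or above 60% at 9 µM, even if other replicates fall short; inactive = all replicates below 60% inhibition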;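 note: 0% = neutral control wells and 100% = 4 µM acridine orange control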
APOBEC3A confirm: confirmation of human APOBEC3A DNA deaminase inhibitors; shares compounds with A3A deaminase; recombinant A3A, ssDNA deaminase UDG fluorescence assay; inhibition, % at 20 µM; 1,400 tested, 63% active; AID 493151;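 active = inhibition reaching a set limit, 80% of the first screen's cutoff, at 20 µM in any replicate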;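 note: plate controls were DMSO wells with A3A for no effect and wells lacking A3A enzyme for full effect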
UDG A3A counter: UDG inhibition in APOBEC3A counter-screen; 1,000 tested, under 10 active; AID 504714; UDG counterscreen, FAM/TAMRA uracil oligo fluorescence; inhibition, % at 20 µM; shares compounds with A3A deaminase; call rule not given here
Active calls of the source: *. A selection: hits, their analogues and other compounds. The true share with any hit is near 1.7%.

O=C(C1CCN(S(=O)(=O)c2ccccc2F)CC1)N1CCN(Cc2ccc3c(c2)OCO3)CC1 was read as APOBEC3G inh -5, A3A deaminase -1, Keap1-Nrf2 PPI -2, CAL PDZ FP-2 -2 and C-LANA FP 0.
`COc1ccc(N2Cc3cccc(C(=O)N4CCN(C(=O)c5ccco5)CC4)c3C2=O)cc1` gave APOBEC3G inh 29, A3A deaminase 59*, CAL PDZ FP-1 -6, Keap1-Nrf2 PPI 0, CAL PDZ FP-2 -1, C-LANA FP 1 and APOBEC3A confirm 43*.
Screening C[C@@H]1O[C@@H](OCCC(=O)O)[C@H](O)C[C@H]1O returned APOBEC3G inh 4, A3A deaminase 0, CAL PDZ FP-1 1, Keap1-Nrf2 PPI 1, CAL PDZ FP-2 -7 and C-LANA FP 1.
For Cc1c(-c2ccnc3cc(C(=O)O)nn23)cnn1C the results were APOBEC3G inh -7, A3A deaminase 49*, CAL PDZ FP-1 0, Keap1-Nrf2 PPI -1, CAL PDZ FP-2 -1, C-LANA FP 1, APOBEC3A confirm 32* and UDG A3A counter 0.
Screening CCCCNC(C(=O)Nc1ccc([N+](=O)[O-])cc1Br)c1ccccc1 (centres undefined) returned APOBEC3G inh 0, A3A deaminase -1, CAL PDZ FP-1 -1, Keap1-Nrf2 PPI 1, CAL PDZ FP-2 0 and C-LANA FP -1.
For CCN(CC)S(=O)(=O)c1cccc(C(=O)Nc2ccc(S(=O)(=O)NC3=NCCCCC3)cc2)c1 the results were APOBEC3G inh 3, A3A deaminase 55*, CAL PDZ FP-1 -6, Keap1-Nrf2 PPI 1, CAL PDZ FP-2 -4, C-LANA FP -1 and APOBEC3A confirm 7.
`C[n+]1cc(C(=O)N2CCCCC2)ccc1/C=C/c1c[nH]c2ccccc12` gave APOBEC3G inh 14, A3A deaminase 75*, CAL PDZ FP-1 -2, Keap1-Nrf2 PPI -212, CAL PDZ FP-2 0, C-LANA FP -53, APOBEC3A confirm 73* and UDG A3A counter 7.
CCOc1c(C=C(C#N)C#N)c2ccccc2n1CC was read as APOBEC3G inh -1, A3A deaminase 42*, CAL PDZ FP-1 -4, Keap1-Nrf2 PPI -17, CAL PDZ FP-2 0, C-LANA FP -2, APOBEC3A confirm -7 and UDG A3A counter -4.
`CCOC(=O)c1ccc2c(c1)N(C)C(=O)c1ccccc1S2` gave APOBEC3G inh 13, A3A deaminase 57*, CAL PDZ FP-1 -5, Keap1-Nrf2 PPI -3, CAL PDZ FP-2 0, C-LANA FP 1, APOBEC3A confirm 82* and UDG A3A counter -3.
`CCOC(=O)c1cnc(-c2ccccc2)nc1N1CCOCC1` gave APOBEC3G inh -7, A3A deaminase -5, CAL PDZ FP-1 5, Keap1-Nrf2 PPI -4, CAL PDZ FP-2 -1 and C-LANA FP 0.
`CS(=O)(=O)c1ccc(Cl)c(NC(=O)CCN2C(=O)C3CC=CCC3C2=O)c1` (centres undefined) gave APOBEC3G inh -9, A3A deaminase -4, CAL PDZ FP-1 -6, Keap1-Nrf2 PPI 2, CAL PDZ FP-2 0 and C-LANA FP 0.
O=C1C2C(C(=O)N1/N=C/c1cc([N+](=O)[O-])c(O)cc1O)C1C=CC2C12CC2 (centres undefined) was read as APOBEC3G inh 19, A3A deaminase 78*, CAL PDZ FP-1 -4, Keap1-Nrf2 PPI -1, CAL PDZ FP-2 -2, C-LANA FP 13, APOBEC3A confirm 74* and UDG A3A counter -2.
Screening COc1ccc(/C=N/NC(=O)C(C)Sc2ccccn2)cc1[N+](=O)[O-] (centres undefined) returned APOBEC3G inh 11, A3A deaminase 49*, CAL PDZ FP-1 -3, Keap1-Nrf2 PPI 2, CAL PDZ FP-2 -3, C-LANA FP -1, APOBEC3A confirm 65* and UDG A3A counter 12.
For Cc1cccnc1NC(=O)c1cccc(S(=O)(=O)NCc2ccccc2)c1 the results were APOBEC3G inh -1, A3A deaminase -1, CAL PDZ FP-1 -3, Keap1-Nrf2 PPI -1, CAL PDZ FP-2 -2 and C-LANA FP 0.
C=CCN(CC=C)C(=O)CN1C(=O)NC(c2ccccc2)(c2ccccc2)C1=O was read as APOBEC3G inh -9, A3A deaminase -2, CAL PDZ FP-1 1, Keap1-Nrf2 PPI -6, CAL PDZ FP-2 -5 and C-LANA FP 1.
`Cc1nn(CC(=O)Nc2ccccc2)c(=O)c2ccccc12` gave APOBEC3G inh -6, A3A deaminase -3, CAL PDZ FP-1 7, Keap1-Nrf2 PPI 4, CAL PDZ FP-2 -1 and C-LANA FP -1.
CCN(CC(=O)Nc1ccc(NC(C)=O)cc1)C(=O)CN1C(=O)C2CCCCC2C1=O (centres undefined) was read as APOBEC3G inh -7, A3A deaminase -4, CAL PDZ FP-1 1, Keap1-Nrf2 PPI 1, CAL PDZ FP-2 1 and C-LANA FP 21.
Screening CN1CCN(CCNC(=O)c2ccc3nc(-c4ccc(F)cc4)c(-c4ccc(F)cc4)nc3c2)CC1 returned APOBEC3G inh -3, A3A deaminase -2, CAL PDZ FP-1 -10, Keap1-Nrf2 PPI -3, CAL PDZ FP-2 -4 and C-LANA FP -1.
For Cc1cc(/C=N/NC(=O)C(O)(c2ccccc2)c2ccccc2)c(C)n1-c1cccc(C(=O)O)c1 the results were APOBEC3G inh 23, A3A deaminase 45*, CAL PDZ FP-1 -4, Keap1-Nrf2 PPI -7, CAL PDZ FP-2 0, C-LANA FP 8 and APOBEC3A confirm 26.
Screening COc1ccc(N=C2NC(=O)/C(=C\c3ccco3)S2)cc1 returned APOBEC3G inh 26, A3A deaminase 64*, CAL PDZ FP-1 -1, Keap1-Nrf2 PPI -3, CAL PDZ FP-2 -2, C-LANA FP -2, APOBEC3A confirm 36* and UDG A3A counter -2.
Screening O=C(O)c1ccc(N/N=C/C=C/c2ccc([N+](=O)[O-])o2)cc1 returned APOBEC3G inh 25, A3A deaminase 48*, CAL PDZ FP-1 -5, Keap1-Nrf2 PPI -17, CAL PDZ FP-2 0, C-LANA FP 7 and APOBEC3A confirm 41*.
For O=C(Nc1ccccc1F)c1ccc(CSc2ncccn2)cc1 the results were APOBEC3G inh 12, A3A deaminase 70*, CAL PDZ FP-1 0, Keap1-Nrf2 PPI 2, CAL PDZ FP-2 -1, C-LANA FP 0, APOBEC3A confirm 55* and UDG A3A counter -3.
Screening O=C(c1cccc(S(=O)(=O)N2CCc3ccccc32)c1)N1CCOCC1 returned APOBEC3G inh -4, A3A deaminase -2, Keap1-Nrf2 PPI -6, CAL PDZ FP-2 0 and C-LANA FP 0.
For CCN1C(=NCCOC)N[C@@H](c2ccccc2)[C@H](C(=O)OC)[C@H]1C the results were APOBEC3G inh 9, A3A deaminase 46*, CAL PDZ FP-1 -1, Keap1-Nrf2 PPI -7, CAL PDZ FP-2 1, C-LANA FP 0, APOBEC3A confirm 75* and UDG A3A counter 1.

Assay outcomes (PubChem BioAssay)
